HIF act – HIF pathway transcriptional activators, primary screen, cell-based, U2OS HRE-luciferase, luminescence. U2OS HRE-luciferase reporter; normalized: DMSO 0%, desferrioxamine 100%. activation, % at 7.5 µM (by protocol). 0.32% of 300,000 active;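 active = mean activation of at least 10% of the iron chelator positive control signal, with at least half of replicates also reaching 10%; inconclusive = mean and replicate majority disagree about reaching 10%; inactive = mean and most replicates under 10%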
KLF5 inh – KLF5 expression inhibitors, primary screen, DLD-1 cells, luminescence; DLD-1 KLF5 promoter-luciferase reporter; inhibition, % at 5 µM; AID 1700, 2009; 0.23% of 290,000 active;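 active = inhibition above a per-plate limit of that plate's mean compound inhibition plus 3 SD, cut at about 60% in these data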;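 also: higher means less KLF5 promoter-driven luciferase light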
Bfl-1 A1 inh – caspase 3/7 activation in MEF A1-2A-BIM cells, primary screen, A1 inhibitor project, cell-based, luminescence, HTS. caspase activation, % (no concentration beside the values). 0.066% of 330,000 active. Caspase-Glo 3/7 luminescence, 3 h; percent of clofoctol response, vehicle zero;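 active = over half of replicate activation scores above 10%, or exactly half above 10 with the replicate mean above 10; inconclusive = replicate mean below 10 yet half the replicates above 10; inactive = over half of replicates below 10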
Beta cell apopt – inhibitors of cytokine-induced beta cell apoptosis, primary screen, luminescence | 0.8% of 300,000 active | INS-1E cytokine-induced death, ATP luminescence, 48 h; percent of positive-control rescue, neutral wells zero | AID 435005, 2010 | protection from apoptosis, % (concentration not given with the values);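 active = Every replicate reaches about 75%, or at least half do and their mean reaches it too, limit read from the data; inconclusive = At least half of replicates reach the limit but their mean does not; inactive = Under half of replicates reach the limit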;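 also: higher means more ATP so stronger rescue from cytokine killing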
T cruzi inh – inhibitors of intracellular T. cruzi growth, primary screen, luminescence, NIH3T3 host cells | T. cruzi beta-gal in NIH3T3, 90 h | inhibition, % (concentration not given with the values) | 1.4% of 300,000 active | AID 1885, 2009;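 active = mean inhibition across valid replicates above about 55%, limit read from the data; inconclusive = mean below that limit but half or more replicates reach it; inactive = mean below it, under half of replicates reach it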;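 also: signal also drops with host cell toxicity which is not excluded here; higher percent means less beta-gal luminescence so fewer parasites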
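System: mouse NIH/3T3 fibroblasts infected with β-gal-expressing T. cruzi Tulahuen C4 / Input: NIH/3T3 cells, 5,000 per well / Buffer or medium: Low-serum DMEM with 2% FBS / Probe or stimulus: 5000 reporter trypomastigotes per well / Schedule: ≥90 h infection period, 3 h prior cell attachment / Measured by: GalScreen luminescence, 60 min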
Hits are given with their value; 0 = inactive; ? = inconclusive; - = not tested or not shown. Only some compounds are listed: those with a hit (about 2.3% of all), similar ones and a draw of the others.

SMILES	HIF act	KLF5 inh	Bfl-1 A1 inh	Beta cell apopt	T cruzi inh
O=C(N/N=C/c1ccccn1)c1ccc(Cl)cc1	12	0	0	0	0
c1cncc(-c2nc(NCC3COc4ccccc4O3)c3ccccc3n2)c1 (centres undefined)	0	0	0	0	0
O=C1c2ccccc2C(=O)c2c1oc(C(F)(F)F)c2C(=O)c1ccccc1	0	0	0	123	59
CCOc1ccccc1CN1CCN(Cc2nc3ccccc3s2)CC1CCO (centres undefined)	0	0	0	0	58
COc1ccccc1NCCC(=O)OCC(=O)Nc1cc([N+](=O)[O-])ccc1F	-	-	0	0	-
Cc1ccc2c(N)c(C(=O)N(c3ccccc3)c3ccccc3)sc2n1	0	0	0	0	66.9
O=C(c1ccccc1)C(CCC(CN1CCOCC1)C(=O)c1ccccc1)CN1CCOCC1 (centres undefined)	0	0	0	95	0
COC(=O)c1ccc(C2Nc3cccc4cccc(c34)N2)cc1	0	0	0	0	67
Cc1cc2ccccn2c1C(=O)c1cc([N+](=O)[O-])cc([N+](=O)[O-])c1	0	0	0	0	65
CC(=O)Nc1cccc(C(=O)OCC(=O)NNC(=O)c2ccc([N+](=O)[O-])cc2)c1	0	-	0	0	0
CN1CCC(OC(=O)c2cccc(Cl)c2)CC1	0	0	0	0	60
O=C(/C=C/c1ccc([N+](=O)[O-])cc1)Nc1cccnc1	0	0	0	0	0
Cc1ccc(N=C2SC(C(=O)Nc3ccc(OC(F)(F)F)cc3)C(N)=C2C(=O)Nc2c(C)cc(C)cc2C)cc1 (centres undefined)	-	0	0	99	-
CCOC(=O)[C@H]1[C@H]2COc3ccc(C)cc3[C@@H]2N2C(=O)[C@@H](C)NC(=O)[C@@]12C	-	-	0	0	-
CC1Cc2cc(S(=O)(=O)N3CCCC(C(=O)N4CCCCC4)C3)ccc2N1C(=O)C1CC1 (centres undefined)	0	0	0	0	0
Cc1nc2ccccc2c2oc(C(=O)NCCCN3CCCC(C)C3)cc12 (centres undefined)	0	0	0	0	0
CSc1nnc2c3ccccc3n(CCc3ccccc3)c2n1	0	0	0	0	0
O=C1c2ccc3c4c(ccc(c24)C(=O)N1CCCCO)C(=O)N(CCCCO)C3=O	0	0	-	-	68.4
CC1=NN(C(N)=S)C(=O)C1N=Nc1ccc(Cl)cc1Cl (centres undefined)	0	0	0	0	0
COc1ccc(CCn2c(S)nc3ccccc3c2=O)cc1	0	0	0	0	0
Cc1ccc2oc(=O)cc(CN3CCCCC3)c2c1	0	0	0	0	0
CCN1C(=O)C(=Cc2cccc(OC)c2Oc2ccc([N+](=O)[O-])cc2[N+](=O)[O-])SC1=S	0	0	0	98.8	0
O=C(NCCCN1CCCC1=O)c1ccc([N+](=O)[O-])s1	0	-	0	0	60.1
Cc1ccc(N=Cc2cc(Cl)cc(Cl)c2O)nc1	0	0	0	0	0
CCCSc1nnc(Sc2nnnn2-c2ccccc2)s1	0	0	0	-	55
SMILES	HIF act	KLF5 inh	Bfl-1 A1 inh	Beta cell apopt	T cruzi inh
COc1ccc(CNCCC(c2ccc(OC(C)C)cc2)c2ccccc2OC)cc1 (centres undefined)	0	0	0	?	0
CSc1cccc(NC(=S)N(Cc2ccccc2)Cc2cccnc2)c1	0	0	0	0	83
CCC(=O)OCCNc1cc(SCCC(=O)OC)c2nonc2c1[N+](=O)[O-]	0	0	0	0	0
Cc1ccc(NC(=O)Cn2c(=O)oc3cc(S(=O)(=O)N4CCC(C)CC4)ccc32)cc1C	0	0	0	76	0
C=CCOc1ccccc1CNc1ccc2c(c1)OCCO2	0	0	0	0	73
Cc1csc2c(N3CCN(C(=O)c4ccc(C(C)(C)C)cc4)CC3)ncnc12	0	0	0	115.9	0
CC1N(C)c2cc(NC(=O)c3cccs3)c(P(=O)(Nc3ccc([N+](=O)[O-])cc3)N3CCOCC3)cc2C1(C)C (centres undefined)	0	0	0	0	64
O=C(Cc1ccc(Cl)cc1)NNC(=O)c1ccco1	0	0	0	0	0
Cc1sc(NC(=O)c2ccco2)c(C(c2cccnc2)N2CCN(c3ccc(F)cc3)CC2)c1C (centres undefined)	0	0	0	0	57
Cc1ccc(-n2cc(CNCCc3cscn3)c(-c3ccc(F)cc3)n2)cc1	0	0	0	-	0
c1ccc(SCCc2ccncc2)cc1	0	0	0	0	0
COCC1CCCCN1Cc1cn[nH]c1-c1ccc2cc(OC)ccc2c1 (centres undefined)	0	0	0	0	70
NNC(=O)c1cc2c(s1)-c1cc(Cl)ccc1SC2	0	0	0	0	0
Cc1sc(NC(=O)c2ccco2)c(C(c2ccc(F)cc2)N2CCN(C)CC2)c1C (centres undefined)	0	0	0	0	0
COc1ccc(-c2nn(-c3ccccc3)cc2C(=O)N/N=C/c2ccc([N+](=O)[O-])o2)cc1	0	0	0	0	90
NNC(=O)c1ccc(CSc2cccc3cccnc23)cc1	0	0	0	0	0
Cc1cc(C)cc(N(C(=O)C(F)(F)F)C(C(=O)NC2CCCCC2)c2cccs2)c1 (centres undefined)	0	0	0	-	0
Cc1ccc(OCC(=O)NC2CCS(=O)(=O)C2)c([N+](=O)[O-])n1 (centres undefined)	0	-	0	0	0
CCc1nnc(SCC(=O)Nc2ccc3ccccc3c2)n1N	-	-	0	0	-
COc1ccc(Nc2nc(N3CCCC3)nc3ccccc23)c(OC)c1	0	0	0	0	65
O=C(Nc1ccncc1)c1cc(S(=O)(=O)N2CCN(c3ccccc3)CC2)ccc1Cl	0	-	0	0	61
Cc1cc(NC(=O)COc2ccc3ccccc3c2Br)no1	-	-	0	0	-
CCN(CC(=O)Nc1ccc(OC)cc1)C(=O)c1ccccc1Sc1ccccc1C#N	0	-	0	0	0
CC(=O)c1ccccc1OCCOCCOc1ccccc1C(C)=O	0	0	0	108	0
CC(=O)c1ccc(OCC(=O)OCC(=O)Nc2sccc2C(N)=O)cc1	-	-	0	0	-
Cc1cc(NC2CCCC2)n2nc(C)c(-c3ccccc3)c2n1	0	0	0	0	60
Cc1nn(Cc2cccc(C(=O)Nc3ccn(Cc4c(F)c(F)cc(F)c4F)n3)c2)c(C)c1[N+](=O)[O-]	0	0	0	0	68.0
CCn1cc(C(=O)Nc2ncccc2O)c(=O)c2cc(F)c(N3CCN(C(=O)c4ccco4)CC3)cc21	0	0	0	0	0

High-throughput results from PubChem BioAssay.
